Results on five compounds are retold here after article PMC7323586 (Journal of molecular biology, 2020).

In test [1] the target is T1, B. subtilis XPRT (Bacillus subtilis, UniProt P42085). The experiment in a line: DRaCALA binding of 32P-labeled alarmones to XPRT. To be noted: for nH (Hill coefficient from binding curve): DRaCALA binding curve, ± standard error. In short, it runs like this: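 Purified hexahistidine-tagged B. subtilis XPRT at varied concentrations was mixed with 32P-labelled alarmone in 20 mM HEPES pH 8, 100 mM NaCl, 10 mM MgCl2. The label was added at 1:50–1:100 of the first synthesis elution fraction. After 10 min at room temperature, aliquots were spotted on nitrocellulose, dried ≥20 min and phosphorimaged. Fraction bound was edge-corrected and fitted to Y = (Bmax × X^h)/(Kd^h + X^h).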
T1 sequence (P42085 whole entry): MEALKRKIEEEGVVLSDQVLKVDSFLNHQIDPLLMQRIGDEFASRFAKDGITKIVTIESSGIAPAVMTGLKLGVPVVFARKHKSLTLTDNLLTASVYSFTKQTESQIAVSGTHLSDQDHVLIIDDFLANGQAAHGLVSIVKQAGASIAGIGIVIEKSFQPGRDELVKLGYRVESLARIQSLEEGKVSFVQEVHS

For test [2], the target named is T1, B. subtilis XPRT. The test can be described thus: XPRT activity assay. The class given is biochemical. To be noted: 1 mM PRPP, 50 μM xanthine; ± standard error. In short, it runs like this:
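Xanthine started the reaction, and XMP was followed at A252 for 10 min (Δε 5350 M−1cm−1). Initial-velocity slopes were normalized to uninhibited controls and fitted to Y = 1/(1 + (X/IC50)^n), with n reported as napp.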

A further test addresses XPRT (Bacillus subtilis, UniProt P42085). The test can be described thus: XPRT interaction with ppApp. The class given is binding. The conditions noted are these: data not shown.
Test [3] has as its target T1, B. subtilis XPRT. The test can be described thus: Size exclusion chromatography of XPRT with ppGpp in the mobile phase. The conditions noted are these: 35 μM ppGpp in the mobile phase, XPRT at 10 or 20 μM. In short, it runs like this:
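Untagged (TEV-cleaved) XPRT at 10 or 20 μM was run on a Superose 12 column at 0.25 mL/min. The mobile phase was 20 mM HEPES pH 8, 300 mM NaCl, 10 mM MgCl2, with ppGpp at 35 μM final, after equilibration with ≥1 column volume. A280 traces were baseline-normalized. Predicted retention volumes (monomer 13.58, dimer 12.41) came from the 21038 Da molecular weight and a column standard curve.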
Background: Size exclusion chromatography separates by hydrodynamic size, large species first.

In test [4] the target is T1, B. subtilis XPRT. The test can be described thus: biochemical.
The subject of a further test is (p)ppGpp^0 B. subtilis. The test can be described thus: GTP levels by thin layer chromatography of 32P-orthophosphate-labeled cells. It is filed as cell-based, Bacillus subtilis.
The subject of a further test is B. subtilis. The experiment in a line: B. subtilis viability assay. The class given is cell-based, Bacillus subtilis. To be noted: (p)ppGpp^0 xpt mutant B. subtilis, 1 mM xanthine. In short, it runs like this:
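Strains were taken from single colonies, resuspended in S7 plus VILMTH amino acids, and spread on Spizizen casamino-acid agar for about 16 h at 30 °C. Cells were collected, diluted to OD600 0.01 in S7+VILMTH and grown to OD600 ≈ 0.2. After a t=0 sample, cultures were split and given 1 mM xanthine or water. Sampling was at 30, 60 and 120 min. Ten-fold dilutions were plated on LB for CFU/mL, in triplicate.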

Molecules are shown by their SMILES.

Chain of XPRT (P42085 whole entry): as above

In the case of `Nc1nc2c(ncn2[C@@H]2O[C@H](COP(=O)(O)O)[C@@H](OP(=O)(O)OP(=O)(O)O)[C@H]2O)c(=O)[nH]1` [pGpp], on B. subtilis XPRT [1], binding was characterised by a dissociation constant (Kd) of 760 ± 40 nM and the “nH (Hill coefficient from binding curve)” value was determined as 2.3 ± 0.2. Also, the “napp (apparent Hill coefficient from inhibition curve)” value on B. subtilis XPRT [2] came to 1.6 ± 0.1.

`Nc1ncnc2c1ncn2[C@@H]1O[C@H](COP(=O)(O)OP(=O)(O)O)[C@@H](OP(=O)(O)OP(=O)(O)O)[C@H]1O` [ppApp]: the “interaction with XPRT” value at XPRT was “does not interact”.

With `Nc1nc2c(ncn2[C@@H]2O[C@H](COP(=O)(O)OP(=O)(O)O)[C@@H](OP(=O)(O)OP(=O)(O)O)[C@H]2O)c(=O)[nH]1` [ppGpp], the “effect on XPRT oligomeric state” value on B. subtilis XPRT [3] was “stabilized the dimeric XPRT population”. In addition, on B. subtilis XPRT [1], the affinity, expressed as Kd, was 950 ± 30 nM and the “nH (Hill coefficient from binding curve)” value is reported as 2.1 ± 0.1. Also, the “napp (apparent Hill coefficient from inhibition curve)” value on B. subtilis XPRT [2] amounted to 1.7 ± 0.1.

For `Nc1nc2c(ncn2[C@@H]2O[C@H](COP(=O)(O)OP(=O)(O)OP(=O)(O)O)[C@@H](OP(=O)(O)OP(=O)(O)O)[C@H]2O)c(=O)[nH]1` [pppGpp], the affinity on B. subtilis XPRT [4] corresponds to a Ki of 2500 nM. On B. subtilis XPRT [1], the Kd (in general, the concentration at which binding is half-saturated) was 9600 ± 2200 nM and the “nH (Hill coefficient from binding curve)” value was determined as 1.3 ± 0.2. At B. subtilis XPRT [2], the “napp (apparent Hill coefficient from inhibition curve)” value came out at 1.5 ± 0.1.

`O=c1[nH]c(=O)c2nc[nH]c2[nH]1` [xanthine]: the “increase in (p)ppGpp^0 GTP levels” value in the test on (p)ppGpp^0 B. subtilis ((p)ppGpp^0 B. subtilis during growth with xanthine) is on record as ~ 6 fold. The GTP levels result in the test on (p)ppGpp^0 B. subtilis ((p)ppGpp^0 vs wild type B. subtilis, 1 mM xanthine, 30 min) is recorded as “elevated relative to wild type”. Further, the “viability (colony forming units)” value with B. subtilis is reported as “unaffected”.
